The text below walks through data of ChEMBL document CHEMBL5649170, “Sustained microglial depletion with CSF1R inhibitor impairs parenchymal plaque development in an Alzheimer's disease model” (Nat Commun, 2019).

The subject of data set [1] is Mus musculus. The data set is described as follows: Antialzheimer activity in 5XFAD mouse assessed as appearance of CAA in […] cortex at 600 ppm administered as rodent chow starting from 1.5 months and measured after 5 months by immunolabeling based confocal microscopic analysis. As to conditions: route po, time 3.5 months. It is filed as functional, organism-based. The procedure, abridged:
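5xFAD mice fed PLX3397 at 600 ppm in AIN-76A chow from 1.5 to 5 months of age; brain sections stained with Thio-S and immunolabeled for IBA1, imaged by confocal microscopy for vascular Thio-S deposits.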

The target in data set [2] is T1, Macrophage colony-stimulating factor 1 receptor (Mus musculus) (UniProt P09581).
T1 sequence (whole entry): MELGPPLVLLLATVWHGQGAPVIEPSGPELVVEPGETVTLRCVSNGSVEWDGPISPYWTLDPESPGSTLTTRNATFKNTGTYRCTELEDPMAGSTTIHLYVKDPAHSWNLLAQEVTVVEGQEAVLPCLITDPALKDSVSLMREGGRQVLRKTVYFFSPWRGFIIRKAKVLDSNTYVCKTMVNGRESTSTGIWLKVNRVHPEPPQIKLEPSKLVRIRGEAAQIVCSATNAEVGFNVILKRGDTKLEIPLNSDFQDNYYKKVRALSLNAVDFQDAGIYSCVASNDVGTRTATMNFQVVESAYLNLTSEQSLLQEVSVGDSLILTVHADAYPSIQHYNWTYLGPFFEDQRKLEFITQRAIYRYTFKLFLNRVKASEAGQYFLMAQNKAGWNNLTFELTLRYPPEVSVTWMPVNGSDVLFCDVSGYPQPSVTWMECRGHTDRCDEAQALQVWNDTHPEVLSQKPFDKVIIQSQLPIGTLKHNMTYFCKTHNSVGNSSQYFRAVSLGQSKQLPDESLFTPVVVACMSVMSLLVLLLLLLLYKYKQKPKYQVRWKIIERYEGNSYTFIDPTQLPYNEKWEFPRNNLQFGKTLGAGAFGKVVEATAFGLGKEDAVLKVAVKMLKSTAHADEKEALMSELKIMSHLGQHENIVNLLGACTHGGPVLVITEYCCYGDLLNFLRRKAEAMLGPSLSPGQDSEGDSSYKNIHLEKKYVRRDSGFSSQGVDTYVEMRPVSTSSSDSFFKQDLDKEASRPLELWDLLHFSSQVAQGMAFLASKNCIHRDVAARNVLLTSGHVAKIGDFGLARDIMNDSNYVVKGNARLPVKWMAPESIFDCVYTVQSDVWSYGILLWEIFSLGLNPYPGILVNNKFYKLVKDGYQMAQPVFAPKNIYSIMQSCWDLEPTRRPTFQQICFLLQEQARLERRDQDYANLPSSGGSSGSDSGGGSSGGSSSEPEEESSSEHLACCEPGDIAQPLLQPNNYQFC
The data set can be described thus: In vivo inhibition of CSF1R in wildtype mouse assessed as microglial numbers by measuring number of Iba positive cells per FOV in […] cortex at 75 ppm administered as rodent chow starting from 1.5 months and measured after 5 months by immunolabeling based confocal microscopic analysis (reference value: 200 to 275). As to conditions: route po, time 3.5 months. In kind it is functional.

Data set [3] deals with Mus musculus. The data set can be described thus: Antialzheimer activity in 5XFAD mouse assessed as average plaque volume in somatosensory cortex at 75 ppm administered as rodent chow starting from 1.5 months and measured after 5 months by immunolabeling based confocal microscopic analysis (reference value: 871.142 to 1628.317 microm3). In kind it is functional. As to conditions: route po, time 3.5 months, 2555 h. The gist of the method: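 5xFAD mice fed PLX3397 at 75 ppm in AIN-76A chow from 1.5 to 5 months of age; retrosplenial and somatosensory cortex sections stained with Thio-S and immunolabeled for IBA1; confocal imaging, IBA1+ cells and plaques quantified per region; two-tailed independent t-test, n = 4–5 per group, mean ± SEM.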

Data set [4] addresses Aurora kinase C (Homo sapiens, UniProt Q9UQB9). The data set is described as follows: Inhibition of AURKC (unknown origin).
Data set [5] is described as follows: Effect on Siglech gene expression in wild type mouse hippocampus at 1200 ppm administered as rodent chow starting from 1.5 months and measured after 7 months by RNA-Seq analysis (reference value: 3.309 to 4.234 RPKM). It is filed as functional. As to conditions: route po, time 5.5 months, 4015 h.
Data set [6] deals with Serine/threonine-protein kinase Sgk3 (Homo sapiens, UniProt Q96BR1). The data set can be described thus: Inhibition of SGKL (unknown origin).
Chain of Serine/threonine-protein kinase Sgk3 (Q96BR1 whole entry): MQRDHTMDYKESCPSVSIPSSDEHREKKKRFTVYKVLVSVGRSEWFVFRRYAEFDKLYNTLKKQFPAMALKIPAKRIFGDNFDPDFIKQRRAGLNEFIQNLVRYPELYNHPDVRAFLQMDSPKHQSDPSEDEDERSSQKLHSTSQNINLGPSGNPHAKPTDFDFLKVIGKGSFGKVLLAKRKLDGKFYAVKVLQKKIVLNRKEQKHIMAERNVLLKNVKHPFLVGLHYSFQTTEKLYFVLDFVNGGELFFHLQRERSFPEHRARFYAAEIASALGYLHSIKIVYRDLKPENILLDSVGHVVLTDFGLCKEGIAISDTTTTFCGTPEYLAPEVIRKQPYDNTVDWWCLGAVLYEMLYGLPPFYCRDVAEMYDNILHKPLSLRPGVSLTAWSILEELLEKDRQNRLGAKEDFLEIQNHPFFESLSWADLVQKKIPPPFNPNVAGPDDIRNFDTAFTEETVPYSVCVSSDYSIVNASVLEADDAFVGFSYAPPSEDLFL
Data set [7] has as its system Mus musculus. The data set can be described thus: Antialzheimer activity in wildtype mouse assessed as number of Iba positive cells per FOV in somatosensory cortex at 1200 ppm administered as rodent chow starting from 1.5 months and measured after 7 months (reference value: 371 to 472). It is filed as functional. As to conditions: route po, time 5.5 months, 4015 h.

The nature of data set [8]: Effect on Spi1 gene expression in wild type mouse thalamus at 1200 ppm administered as rodent chow starting from 1.5 months and measured after 7 months by RNA-Seq analysis (reference value: 1.161 to 2.277 RPKM). The note with it: route po, time 5.5 months, 4015 h. It is filed as functional.
Data set [9] is described as follows: Oral bioavailability in male rat at 45 mg/kg administered as single via gavage. In kind it is ADME, organism-based. As to conditions: in vivo.
The target of data set [10] is Serine/threonine-protein kinase PAK 3 (Homo sapiens, UniProt O75914). The data set can be described thus: Inhibition of PAK3 (unknown origin).
Chain of Serine/threonine-protein kinase PAK 3 (O75914 whole entry): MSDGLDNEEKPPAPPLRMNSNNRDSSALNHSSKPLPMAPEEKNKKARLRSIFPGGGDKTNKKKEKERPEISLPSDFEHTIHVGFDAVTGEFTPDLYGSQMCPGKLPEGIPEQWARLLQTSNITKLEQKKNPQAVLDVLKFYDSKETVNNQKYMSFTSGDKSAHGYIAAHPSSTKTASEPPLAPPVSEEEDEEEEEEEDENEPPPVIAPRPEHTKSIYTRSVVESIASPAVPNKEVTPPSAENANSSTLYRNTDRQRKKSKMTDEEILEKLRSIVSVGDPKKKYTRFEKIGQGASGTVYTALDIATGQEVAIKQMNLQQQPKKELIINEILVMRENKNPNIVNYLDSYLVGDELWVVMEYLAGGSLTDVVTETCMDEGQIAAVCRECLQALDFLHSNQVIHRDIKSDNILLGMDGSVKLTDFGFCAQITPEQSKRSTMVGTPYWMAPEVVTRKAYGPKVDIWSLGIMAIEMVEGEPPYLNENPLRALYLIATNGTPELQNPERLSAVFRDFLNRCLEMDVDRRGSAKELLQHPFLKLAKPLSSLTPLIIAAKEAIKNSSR
Data set [11] deals with Mus musculus. The data set can be described thus: Effect on APP processing pathway in 5XFAD mouse assessed as C83 protein signal intensity in cortex at 1200 ppm administered as rodent starting from 1.5 months and measured after 7 months (reference value: 37.776 to 172.037 %). As to conditions: route po, time 5.5 months, 4015 h. In kind it is functional.
Data set [12] is described as follows: Prevention of Pcdhac1 gene downregulation in 5XFAD mouse hippocampus assessed as percent change in Reads Per kilo base per Million mapped reads at 1200 ppm administered as rodent chow starting from 1.5 months and measured after 7 months by RNA-Seq analysis (reference value: 43.082 to 72.354 %). In kind it is functional. The note with it: route po, time 5.5 months, 4015 h.

In data set [13] the target is Serine/threonine-protein kinase PLK2 (Homo sapiens, UniProt Q9NYY3). The data set can be described thus: Inhibition of PLK2 (unknown origin).
Chain of Serine/threonine-protein kinase PLK2 (Q9NYY3 whole entry): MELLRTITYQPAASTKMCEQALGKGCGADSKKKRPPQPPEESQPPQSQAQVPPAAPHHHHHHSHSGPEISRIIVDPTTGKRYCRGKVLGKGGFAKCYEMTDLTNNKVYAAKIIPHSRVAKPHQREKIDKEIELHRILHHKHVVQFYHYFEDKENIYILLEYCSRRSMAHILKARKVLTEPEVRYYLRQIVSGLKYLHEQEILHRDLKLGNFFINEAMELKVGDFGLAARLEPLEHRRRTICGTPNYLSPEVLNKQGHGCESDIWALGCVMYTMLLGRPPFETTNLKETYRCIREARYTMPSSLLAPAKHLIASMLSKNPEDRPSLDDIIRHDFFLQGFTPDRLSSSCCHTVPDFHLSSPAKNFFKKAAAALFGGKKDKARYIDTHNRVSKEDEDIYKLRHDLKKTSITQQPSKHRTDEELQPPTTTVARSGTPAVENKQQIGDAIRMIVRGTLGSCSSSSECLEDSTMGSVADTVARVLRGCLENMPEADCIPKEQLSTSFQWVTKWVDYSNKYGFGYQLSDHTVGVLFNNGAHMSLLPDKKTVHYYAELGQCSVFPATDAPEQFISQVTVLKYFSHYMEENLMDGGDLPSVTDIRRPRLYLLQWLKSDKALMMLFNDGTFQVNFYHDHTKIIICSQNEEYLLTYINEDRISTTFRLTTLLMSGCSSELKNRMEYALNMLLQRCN
A short description of data set [14]: Toxicity in wildtype mouse assessed as time spent in perimeter zone at 1200 ppm administered as rodent chow for 10 to 24 weeks by Open field test (reference value: 223.8 to 267.6 sec). As to conditions: in vivo, po, time 10-24 weeks.
The target in data set [15] is Casein kinase I isoform delta (Homo sapiens, UniProt P48730). The data set is described as follows: Inhibition of CSNK1D (unknown origin).
Chain of Casein kinase I isoform delta (P48730 whole entry, canonical isoform): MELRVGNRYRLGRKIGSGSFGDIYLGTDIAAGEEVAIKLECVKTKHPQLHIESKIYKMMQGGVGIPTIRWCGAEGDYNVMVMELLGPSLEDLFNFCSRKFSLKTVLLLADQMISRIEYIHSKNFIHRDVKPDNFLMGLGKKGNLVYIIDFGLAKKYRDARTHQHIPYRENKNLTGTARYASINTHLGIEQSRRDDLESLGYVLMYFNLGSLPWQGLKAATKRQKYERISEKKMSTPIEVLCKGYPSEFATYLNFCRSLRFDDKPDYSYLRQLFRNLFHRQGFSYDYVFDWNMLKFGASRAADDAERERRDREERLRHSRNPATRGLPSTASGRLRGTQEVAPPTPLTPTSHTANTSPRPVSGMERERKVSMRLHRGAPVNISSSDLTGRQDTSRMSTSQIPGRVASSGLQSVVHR
The target in data set [16] is Ribosomal protein S6 kinase alpha-3 (Homo sapiens, UniProt P51812). The data set can be described thus: Inhibition of RPS6KA3 (unknown origin).
Chain of Ribosomal protein S6 kinase alpha-3 (P51812 whole entry): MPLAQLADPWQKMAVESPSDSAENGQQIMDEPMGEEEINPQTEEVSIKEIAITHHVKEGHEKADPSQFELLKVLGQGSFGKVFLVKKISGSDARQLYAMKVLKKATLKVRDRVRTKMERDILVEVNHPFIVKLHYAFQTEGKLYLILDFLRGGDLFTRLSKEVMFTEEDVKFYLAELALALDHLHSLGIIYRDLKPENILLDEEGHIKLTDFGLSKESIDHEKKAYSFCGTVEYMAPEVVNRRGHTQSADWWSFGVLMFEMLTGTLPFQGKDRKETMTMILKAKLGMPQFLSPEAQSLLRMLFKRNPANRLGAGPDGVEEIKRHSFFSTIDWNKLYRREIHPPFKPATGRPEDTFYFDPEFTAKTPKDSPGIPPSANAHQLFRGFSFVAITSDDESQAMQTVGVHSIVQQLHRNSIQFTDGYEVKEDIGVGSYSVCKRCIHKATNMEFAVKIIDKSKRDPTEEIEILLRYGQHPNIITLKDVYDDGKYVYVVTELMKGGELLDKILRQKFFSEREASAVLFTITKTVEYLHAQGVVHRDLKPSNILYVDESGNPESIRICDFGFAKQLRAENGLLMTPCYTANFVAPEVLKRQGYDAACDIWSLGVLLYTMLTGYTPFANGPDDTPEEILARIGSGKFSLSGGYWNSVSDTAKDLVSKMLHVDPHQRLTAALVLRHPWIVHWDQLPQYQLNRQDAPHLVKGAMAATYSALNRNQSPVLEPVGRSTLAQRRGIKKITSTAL
Data set [17] deals with T1, Macrophage colony-stimulating factor 1 receptor (Mus musculus). The data set can be described thus: In vivo inhibition of CSF1R in wildtype mouse assessed as number of GFAP positive cells per FOV at 1200 ppm administered as rodent chow starting from 1.5 months and measured after 4 months by immunolabeling based confocal microscopic analysis (reference value: 1 to 7). It is filed as functional. As to conditions: route po, time 2.5 months.

Data set [18] has as its system Mus musculus. The data set is described as follows: Antialzheimer activity in 5XFAD mouse assessed as number of S100bteta positive cells per FOV in somatosensory cortex at 1200 ppm administered as rodent chow for 10 to 24 weeks by immunolabelling based confocal microscopic analysis (reference value: 283 to 357). In kind it is functional. The note with it: route po, time 10-24 weeks.

Data set [19] in a line: Prevention of Zfp286 gene downregulation in 5XFAD mouse hippocampus assessed as percent change in Reads Per kilo base per Million mapped reads at 1200 ppm administered as rodent chow starting from 1.5 months and measured after 7 months by RNA-Seq analysis (reference value: 71.833 to 84.581 %). In kind it is functional. The note with it: route po, time 5.5 months, 4015 h.

The target of data set [20] is Casein kinase I isoform alpha (Homo sapiens, UniProt P48729). The data set can be described thus: Inhibition of CSNK1A1 (unknown origin).
Chain of Casein kinase I isoform alpha (P48729 whole entry, canonical isoform): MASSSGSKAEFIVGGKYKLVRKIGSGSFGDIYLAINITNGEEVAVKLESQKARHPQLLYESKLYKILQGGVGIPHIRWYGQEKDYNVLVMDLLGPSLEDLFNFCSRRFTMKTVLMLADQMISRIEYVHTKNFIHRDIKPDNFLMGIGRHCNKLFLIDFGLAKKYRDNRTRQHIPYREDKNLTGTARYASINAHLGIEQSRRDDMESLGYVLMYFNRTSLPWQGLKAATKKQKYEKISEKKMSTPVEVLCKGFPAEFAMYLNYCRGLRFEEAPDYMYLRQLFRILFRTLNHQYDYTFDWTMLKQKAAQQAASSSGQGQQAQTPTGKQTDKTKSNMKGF

Active and inactive are the calls of the source. The rule behind the calls is not given here. Bounds are passed on as bounds.

Chain of Aurora kinase C (Q9UQB9 whole entry): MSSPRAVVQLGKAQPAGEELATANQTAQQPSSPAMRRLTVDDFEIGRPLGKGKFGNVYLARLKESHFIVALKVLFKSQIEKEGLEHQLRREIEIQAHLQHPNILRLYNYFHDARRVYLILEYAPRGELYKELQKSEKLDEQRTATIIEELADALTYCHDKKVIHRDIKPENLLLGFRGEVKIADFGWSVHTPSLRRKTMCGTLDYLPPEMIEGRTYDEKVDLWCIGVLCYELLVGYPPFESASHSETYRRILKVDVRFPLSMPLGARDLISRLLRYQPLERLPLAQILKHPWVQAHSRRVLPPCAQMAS

Consider `FC(F)(F)c1ccc(CNc2ccc(Cc3c[nH]c4ncc(Cl)cc34)cn2)cn1` [PEXIDARTINIB], for which, in [1], the outcome was Active. Besides, the Activity in [2] was determined as 162; in data set [3] it was 628.64 um3.
One may read the IC50 as the midpoint of a concentration-inhibition curve. Read a low IC50 as inhibition by little substance. As a reminder, the bioavailability is the share of a dose that reaches the circulation, judged against a reference dose that is usually intravenous. A low value points to little systemic uptake. As for `COc1ncc(F)cc1CNc1ccc(Cc2c[nH]c3ncc(C)cc23)c(F)n1` [PLX-5622], the IC50 is 1000 nM in [4]; above 1000 nM in data set [6]; above 1000 nM in data set [10]; above 1000 nM in data set [13]; above 1000 nM in data set [15]; above 1000 nM in [16]. In addition, the IC50 in data set [20] is above 1000 nM. The Activity in data set [5] is 0 RPKM; in [7] it was 1; in data set [8], 0 RPKM; in data set [11], 70.442%; in [12] it was 76.485%; in [17] it was 4. The Activity in data set [18] stood at 307; in data set [19], 91.857%. This compound registered a bioavailability in data set [9] of 95%. In data set [14], the Time amounted to 178.5 s.
